Data: ChEMBL document CHEMBL4513216, “Probing the Open Global Health Chemical Diversity Library for Multistage-Active Starting Points for Next-Generation Antimalarials” (ACS Infect Dis, 2020)

experiment: Toxicity liver stage against HepG2, at 10uM; format: cell-based; set-up: test concentration 10 uM, cell line HepG2-A16-CD81EGFP; details: human, HepG2-A16-CD81EGFP cells; read-out: INHIBITION
Procedure, shortened: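 Uninfected HepG2-A16-CD81EGFP cells, 3 × 10^3 per well, 1536-well, plated on prespotted compound at 10 μM final, parasite-free screening media added to match infected plates; puromycin 10 μM positive, DMSO 0.5% negative; run in parallel with 48 h PbLuc assay at 37 °C, 5% CO2; viability by CellTiter-Glo luminescence, normalized to controls.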

Structure (SMILES) | cytotoxicity at 10 µM [%]
Cc1ccc([C@]2(O)CC[C@H]3CN(Cc4ccc(Cl)cc4Cl)C[C@H]32)nc1 | 8.32
CCc1c(C)nn(CCNC(=O)c2cnn[nH]2)c1C | -5.28
Cc1c(S(=O)(=O)NCC(C)Cn2cc(Cl)cn2)cnn1C (stereo not given) | 0.446
O=C1NCC(C(=O)Nc2ncc(Cc3cccc(F)c3)s2)N1 (stereo not given) | -2.45
Cn1c(CN2CCCC2)nnc1C1CCCN(C(=O)C2CCOCC2)C1 (stereo not given) | -17
Cc1cc(C(=O)N2CCCC(C(=O)c3cccs3)C2)c(=O)[nH]c1C (stereo not given) | -7.01
CCN(CC)c1ncc2c(c1C(=O)O)CCN(C1CCOC1)C2 (stereo not given) | 15.7
CN(C)c1cc(CNC(=O)c2ccc(F)cc2)ccn1 | -22.9
Cc1noc(C)c1CC(=O)NCCN1CCN(S(C)(=O)=O)CC1 | -5.87
CC(=O)N1CCCN(C(C)C(=O)Nc2ccnn2C(C)C)CC1 (stereo not given) | -6.22
Cc1cnn(CC2CCCCN2C(=O)CC(F)(F)F)c1 (stereo not given) | -11.5
O=C(CN1CCOc2ccccc2C1)NCc1cc2n(n1)CCCNC2 | 8.1
CN(C)C(=O)c1cccnc1SCc1ccccc1Cl | 3.25
O=C(c1cccnc1O)N1CCN(Cc2ccccc2F)CC1 | 5.57
COCCC(=O)N1CCCC1c1nc(C)c2c(n1)N(C)C(=O)CC2 (stereo not given) | -1.04
CC(=O)N(Cc1ncc(C(C)C)o1)C1CCN(CCn2cccn2)C1 (stereo not given) | -4.89
CCCNC(=O)c1cccc(CNCc2csc(C(C)(C)C)n2)c1 | 12.3
CSCCNc1ccc(C(=O)N(C)Cc2ccc3ccccc3n2)cn1 | 9.65
O=C1[C@H]2CN(Cc3ccccn3)C[C@H]2CN1c1ccsc1 | -73.2
Cc1[nH]c2ccc(CNC3CCN(Cc4ccccn4)CC3)cc2c1C | 3.97
CN1CCN(C(=O)c2cc(NC(=O)c3ccccc3)n(C)n2)CC1 | 4.07
Cc1cc(C(=O)N2CCS(=O)(=O)CC2)c(C)o1 | -16.8

Structure (SMILES) | cytotoxicity at 10 µM [%]
CS(=O)(=O)NC1CCN(C(=O)c2ccc(Br)o2)C1 (stereo not given) | -7.03
Cc1c(I)cccc1C(=O)NCC1(CO)CC1 | -4.11
Cc1nc(O)c2nnn(C[C@H]3CCCN3C(=O)c3cccs3)c2n1 | -25.6
c1ccc2oc(C3CCN(Cc4ncon4)CC3)nc2c1 | 2.56
Cc1cc(C)n2ncc(CN3CCC(n4cc(CCO)nn4)CC3)c2n1 | 6.59
Cc1ccc(CNC(=O)C2CCCCN2C(=O)OC(C)(C)C)cn1 (stereo not given) | -0.408
CCC(=O)N1CCC2(CC1)CC(NC(=O)N(C)C)c1cc(C)ccc12 (stereo not given) | 8.39
CSCc1noc(CN(C)C(C)c2nc(C)sc2C)n1 (stereo not given) | 8.2
CC(C)=CCCC(C)(O)c1cc(C(N)=O)no1 (stereo not given) | 3.56
CC(C)(CNC(=O)NCCc1ccn(-c2ccccc2)n1)C(N)=O | -16.8
FC(F)(F)c1cc(C2CCCN(Cc3ccncc3)C2)n[nH]1 (stereo not given) | -52.8
CCOc1ccc(NC(=O)N2CCNC(=O)C2)c(C(F)(F)F)c1 | 7.09
O=C(c1ccc(NC2CC2)nc1)N1CCC(Nc2cccnn2)CC1 | -12.6
O=C(NCC1OCCc2cn(CC3CC3)nc21)c1ccsc1 (stereo not given) | 6.69
Nc1nnc(SCC(=O)NCC(O)c2ccccc2)s1 (stereo not given) | 12
Cc1cccc(-c2c[nH]c(C3CCCN3C(=O)Cn3cc(C)cn3)n2)c1 (stereo not given) | 4.56
Cn1cc(NS(=O)(=O)CCOc2ccc(F)cc2)cn1 | -0.77
CCCNC(=O)NCc1ccccc1NS(=O)(=O)c1ccccc1 | 10.3
CCCN1CCC(CC(=O)NCc2cc(O)ncn2)CC1 | 14.7
Cc1nc(C2CCCCN2S(C)(=O)=O)no1 (stereo not given) | 9.23
Cc1ccn(CC(=O)Nc2cc(-c3ccncc3)[nH]n2)n1 | -14.8
O=C(NCCN1CCCCC1)c1ccoc1 | -11.3

Structure (SMILES) | cytotoxicity at 10 µM [%]
Cn1cccc1CNCc1nnc2n1CCCC2C(F)(F)F (stereo not given) | -7.53
CN(C)CCCNCC1CCOC(C)(C)C1 (stereo not given) | -8.02
COCc1ncc(CN2CC[C@@H](NC(=O)c3cccnc3)[C@H](O)C2)cn1 | -7.28
O=C(C[S+]([O-])Cc1c(F)cccc1Cl)N1CCc2sccc2C1 (stereo not given) | -0.784
CC(=O)c1cccc(S(=O)(=O)NCCNC(=O)c2snnc2C)c1 | -0.302
CCOC(=O)CN1CCC(NC(=O)OC(C)(C)C)CC1 | 0.449
CC(C)c1nccn1Cc1cc(C(=O)NCC(C)n2ccnc2)n[nH]1 (stereo not given) | -0.419
O=S1(=O)CCC(c2nnc(-c3cnc4onc(C5CC5)c4c3)o2)C1 (stereo not given) | 5.89
O=C(NCC1(O)CCSCC1)c1nccc2ccccc12 | 4.59
CS(=O)(=O)CCNC(=O)c1ccc(-c2ccco2)[nH]c1=O | -22.8
CCNC(=O)N1CCN(Cc2nc3ccccc3[nH]2)[C@@H]2CS(=O)(=O)C[C@@H]21 | 14.1
Cc1ncsc1CN(C)C(=O)C(CC(C)C)N1CCCCC1=O (stereo not given) | 3.28
CCOCCC(=O)NCCNc1nccc(C(F)(F)F)n1 | 2.88
Cc1nc(COc2ccc(OCC(N)=O)cc2)oc1C | 4.68
O=C(O)C1(n2ccc(-c3ccco3)n2)CCN(Cc2ccsc2)CC1 | -129
O=C(NC[C@H]1C[C@@H]2CCN1C[C@@H]2CN1CCCCC1)Nc1ccccc1 | 10
CCc1ccc(NC(=O)c2n[nH]c(-n3cnnc3)n2)cc1 | 4.68
CN(C1CCN(c2ccccn2)CC1)S(=O)(=O)c1cccc(F)c1 | 10.8
CC(c1cc(F)ccc1F)N1CCN(C(=O)c2ccc(=O)[nH]c2)CC1 (stereo not given) | 5.94
CCn1ncc2c1CN(C(=O)c1cscn1)CC2COC (stereo not given) | -79.1
Cc1nn(C)c(C)c1S(=O)(=O)N1CC[C@@H]2O[C@@H](C)C[C@H]2C1 | 7.15
O=C(Nc1cccnn1)NC(CCCO)c1ccccc1 (stereo not given) | -0.908

Structure (SMILES) | cytotoxicity at 10 µM [%]
COc1ccc(CSc2nnc(N)n2C2CC2)cc1Cl | 0.00426
CCNC(=O)N1CCC2(CC1)CCn1c(C3CC3)cnc12 | 1.89
COc1ccc(OC)c(CNC2CCCN(c3cccnn3)C2)c1 (stereo not given) | -4.67
CO[C@@H]1CCC[C@@H](NC(=O)CCCn2cncn2)[C@H]1O | 7.87
CC(C(=O)NCc1ccc(N2CCCCCC2)nc1)n1cncn1 (stereo not given) | -11.2
Cn1nc(COCC2CC2)c2c1CN(C(=O)c1ccno1)CC2 | -5.91
CN(C)CC1CN(Cc2ccc(-n3cccn3)cc2)CCO1 (stereo not given) | 4.09
O=C(c1cccnc1N1CCOCC1)N1CCCC(n2cncn2)C1 (stereo not given) | -3.37
CSCC[C@H](N)C(=O)NCc1cc2n(n1)CCCN(C(=O)N(C)C)C2 | 9.8
COCc1ncn(Cc2nc(-c3ccc(OC)c(OC)c3)oc2C)n1 | -4.77
Cn1ccnc1CN1CCC2(CC(=O)N(c3ccsc3)C2)C1 (stereo not given) | -82.7
CN(C)c1ccc(-c2nnc([C@H]3CCN(C4CCCCC4)C3)o2)cc1 | 0.174
C[C@]1(O)CCN(Cc2cccnc2)C[C@@H]1Oc1cccc(F)c1 | -8.22
O=C(c1cc(C2CC2)n[nH]1)N1C[C@H]2CC[C@](O)(c3ccccc3F)[C@H]2C1 | 7.66
Cc1cc(CNCc2c(C)n(CC(C)C)c3ccccc23)[nH]n1 | -1.63
CC(CC(=O)c1ccco1)NC(=O)c1ccccn1 (stereo not given) | -5.14
CCC(=O)NCC(Cc1cccc(F)c1)n1cccc1 (stereo not given) | -0.765
CN(C(=O)CC1=CCCCC1)C1CCCN(CCc2ccccc2)C1 (stereo not given) | 7.23
CCCn1cc(C(=O)N2CCCC(Cc3nccs3)C2)cn1 (stereo not given) | -11.4
Cc1oc(C)c(C(=O)NS(=O)(=O)c2ccc3c(c2)OCCO3)c1Br | 4.4
COc1c(CNC(C)c2sc(C)nc2C)c(C(C)C)nn1C (stereo not given) | 7.97
O=C(NCCc1ccccc1)c1cn(CCNCc2cccnc2)nn1 | -2.68

Structure (SMILES) | cytotoxicity at 10 µM [%]
CC(C(=O)N1CCCN(Cc2cnn(C(C)C)c2)CC1)n1ccnc1 (stereo not given) | -11.8
COCCN1CCC(c2ncc(C(=O)N3CCOCC3)c(C)n2)CC1 | 1.36
CC(O)CN1CCN(CCOCC(F)(F)F)CC1 (stereo not given) | -3.51
Cc1ccc(C(=O)N2CCOCC2C(N)=O)c(F)c1 (stereo not given) | 3.72
CCc1c(C)nn(CC(=O)NC(C)c2n[nH]c(C)n2)c1C (stereo not given) | -14.1
CC(C)NC(=O)CCC(=O)N1CCC(c2noc3cc(F)ccc23)CC1 | 2.13
CC(C)NC(=O)C1CCN(Cn2ccc(-c3ccc(F)cc3)n2)CC1 | 7.07
Cc1ccccc1C(=O)N1C[C@@H]2C[C@@H](C)O[C@@H]2C1 | 0.995
CCC(C(=O)N(C)C)N1CCC(c2nccn2Cc2cscn2)CC1 (stereo not given) | 2.86
CC(C)c1nccn1CCCNC(=O)c1ccc(-c2cncnc2)nc1 | 16.1
Cc1ncsc1CCC(=O)NCc1csc(N(C)C)n1 | 1.31
CC(c1ccccc1)N(C)C(=O)CN1CCCc2cccc(F)c21 (stereo not given) | 22.5
Cc1nnc2sc(-c3cc(C(C)C)n[nH]3)nn12 | -7.88
COCC(=O)NC1CCN(c2cccc(OC(F)(F)F)c2)C1=O (stereo not given) | -3.17
N#Cc1cn(C2CC2)c(=O)n(CC(O)c2ccc(F)cc2)c1=O (stereo not given) | 2.37
COc1cc(C(=O)N(Cc2ccc(F)cc2)C2CC2)cc2c1OCCO2 | -1.33
Nc1no[n+]([O-])c1C(=O)NCc1ccccn1 | -2.02
CC(C)OCCSCc1nnc(-c2cccc(F)c2)o1 | 9.45
Cc1nc(CN2CC3(CCN(c4cnccn4)C3)CC2=O)cs1 (stereo not given) | 1.36
COCC(=O)N1CCC(c2cc(-c3ccc(N)nc3)cc(C)n2)CC1 | 2.06
CCc1nn(-c2cc(Oc3ccccc3)nc(C)n2)c(N)c1C#N | 3.62
CC1(C)[C@@H]2CC=C(CN3CCCn4nc(C(=O)NCCO)cc4C3)[C@H]1C2 | -40.3
